From publication PMC12679430 (RSC Advances, 2025)

Tests used:
SiHa cells = test: Antiproliferative assay; format: cell-based; settings: Homo sapiens, 72 h, read-out: Antiproliferative IC50, SiHa
[1] = Microsomal stability assay; format: in vitro ADME; settings: human, human liver microsomes, pH 7.4
[2] = system: human normal cervical epithelial cells (HcerEpic); test: Toxicity in normal cervical epithelial cells; format: cell-based; settings: Epithelial cell, read-out: IC50, HcerEpic
Summary of the method: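 Cells grown in IMDM with 20% FBS, 100 U/mL penicillin and 100 µg mL−1 streptomycin at 37 °C, humidified 5% CO2. Serially diluted test compound applied for 72 h. Alamar blue (1 mM stock solution) then added for another 5–6 h, with the signal read at 530/590 nm. Data normalised to DMSO vehicle, mean of three independent measurements, and IC50 fitted from the curves.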

Hela cells = test: Antiproliferative assay; format: cell-based; settings: Homo sapiens, 72 h, read-out: Antiproliferative IC50, Hela
[3] = in clinical; cited from earlier work

half-life at 0.5 µM [1] | IC50 (Hela cells) | Structure (SMILES) | IC50 (SiHa cells) | IC50 [2] | dose-limiting toxicities [3]
6.7 h | 6.8 ± 0.35 µM | O=C(CCCCCCNC(=O)c1cnc(N(c2ccccc2)c2ccccc2)nc1)NO [ACY1215] | 11.3 ± 0.8 µM | > 50 µM | 
 |  | O=C(NO)c1ccc(CN(c2cnccn2)c2cnccn2)cc1 [KA2507] |  |  | no dose-limiting toxicities
